Reference: BindingDB's records for doi:10.1016/j.ejmech.2011.01.008 (University of Lisbon, 2011)

molecular target: T1, Falcipain 2 (Plasmodium falciparum, UniProt Q9N6S8); test: Inhibition of Plasmodium falciparum falcipain 2 incubated with compound for 10 mins before addition of 25 uM Z-Leu-Arg-AMC substrate by fluorescence spectrophotometry
T1 sequence (Q9N6S8 whole entry): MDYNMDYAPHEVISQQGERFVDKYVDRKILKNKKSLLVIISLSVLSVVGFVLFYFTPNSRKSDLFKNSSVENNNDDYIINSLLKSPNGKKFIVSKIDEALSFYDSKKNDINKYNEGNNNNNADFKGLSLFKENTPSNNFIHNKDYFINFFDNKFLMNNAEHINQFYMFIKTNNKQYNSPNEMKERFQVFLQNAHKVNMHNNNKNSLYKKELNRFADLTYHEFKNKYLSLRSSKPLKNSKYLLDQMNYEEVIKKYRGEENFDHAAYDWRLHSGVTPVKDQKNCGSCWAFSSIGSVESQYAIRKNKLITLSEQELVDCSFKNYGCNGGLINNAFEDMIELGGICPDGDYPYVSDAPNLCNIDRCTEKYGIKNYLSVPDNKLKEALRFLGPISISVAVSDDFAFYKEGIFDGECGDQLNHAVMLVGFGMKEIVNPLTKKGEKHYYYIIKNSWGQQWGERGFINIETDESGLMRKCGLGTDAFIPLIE
In short: (§1)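 Run at 25 °C in 100 mM sodium acetate pH 6.0 with 5 mM DTT and 0.75% DMSO. Enzyme was preincubated 10 min with compound diluted from DMSO, then Z-Leu-Arg-AMC was added and fluorescence was read immediately. Eight inhibitor concentrations were made by fivefold serial dilution. IC50 was fitted to percent inhibition versus a no-inhibitor control against log concentration.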

IC50, > 50 µM:
O=C1Nc2ccccc2C1C=Nc1ccccc1 (stereo not drawn) [3-((phenylamino)methylene)indolin-2-one], CN1C(=O)C(C=NCCCNc2ccnc3cc(Cl)ccc23)c2ccccc21 (stereo not drawn) [(Z/E)-3-((3-(7-chloroquinolin-4-ylamino)propylamino)methylene)-1-methylindolin-2-one], O=C1Nc2ccccc2C1C=NCCCNc1ccnc2cc(Cl)ccc12 (stereo not drawn) [(Z/E)-3-((3-(7-chloroquinolin-4-ylamino)propylamino)methylene)indolin-2-one], O=C1Nc2ccc(Cl)cc2C1C=NCCCNc1ccnc2cc(Cl)ccc12 (stereo not drawn) [(Z/E)-5-chloro-3-((3-(7-chloroquinolin-4-ylamino)propylamino)methylene)indolin-2-one], O=C1Nc2cc(Cl)ccc2C1C=NCCCNc1ccnc2cc(Cl)ccc12 (stereo not drawn) [(Z/E)-6-chloro-3-((3-(7-chloroquinolin-4-ylamino)propylamino)methylene)indolin-2-one], O=C1Nc2c(Cl)cccc2C1C=NCCCNc1ccnc2cc(Cl)ccc12 (stereo not drawn) [(Z/E)-7-chloro-3-((3-(7-chloroquinolin-4-ylamino)propylamino)methylene)indolin-2-one], CC(C)CCNC(=O)[C@H](CC(C)C)N=CC1C(=O)N(C)c2ccccc21 (stereo partly drawn) [(Z/E)-(S)-N-isopentyl-4-methyl-2-((1-methyl-2-oxoindolin-3-ylidene)methylamino)pentanamide], CC(C)CCNC(=O)[C@H](CC(C)C)N=CC1C(=O)Nc2ccccc21 (stereo partly drawn) [(Z/E)-(S)-N-isopentyl-4-methyl-2-((2-oxoindolin-3-ylidene)methylamino)pentanamide], CCOC(=O)[C@H](Cc1ccccc1)N=CC1C(=O)Nc2ccccc21 (stereo partly drawn) [(Z/E)-(S)-ethyl 2-((2-oxoindolin-3-ylidene)methylamino)-3-phenylpropanoate], CC(C)CCNC(=O)CN=CC1C(=O)Nc2ccccc21 (stereo not drawn) [(Z/E)-N-isopentyl-2-((2-oxoindolin-3-ylidene)methylamino)acetamide], CCOC(=O)CN=CC1C(=O)Nc2ccccc21 (stereo not drawn) [(Z/E)-ethyl 2-((2-oxoindolin-3-ylidene)methylamino)acetate]

molecular target: Cysteine protease falcipain-3 (Plasmodium falciparum, UniProt Q9NAW4); test: Inhibition of Plasmodium falciparum falcipain 3 incubated with compound for 10 mins before addition of 25 uM Z-Leu-Arg-AMC substrate by fluorescence spectrophotometry; in short: as §1
Sequence (Q9NAW4 1-492): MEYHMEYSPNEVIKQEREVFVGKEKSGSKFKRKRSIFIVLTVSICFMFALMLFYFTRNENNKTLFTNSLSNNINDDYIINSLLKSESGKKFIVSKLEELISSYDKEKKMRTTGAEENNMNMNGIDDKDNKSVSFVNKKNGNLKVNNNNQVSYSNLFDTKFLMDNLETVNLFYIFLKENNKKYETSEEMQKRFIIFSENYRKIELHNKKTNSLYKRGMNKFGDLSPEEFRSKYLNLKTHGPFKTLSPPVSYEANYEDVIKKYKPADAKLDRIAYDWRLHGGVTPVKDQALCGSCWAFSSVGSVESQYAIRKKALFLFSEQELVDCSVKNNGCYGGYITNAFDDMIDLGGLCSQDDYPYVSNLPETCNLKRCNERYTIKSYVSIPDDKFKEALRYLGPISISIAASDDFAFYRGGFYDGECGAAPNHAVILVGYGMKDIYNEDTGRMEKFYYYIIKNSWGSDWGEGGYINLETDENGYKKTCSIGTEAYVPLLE

IC50, > 50 µM:
CC(C)CCNC(=O)[C@H](Cc1ccccc1)N=CC1C(=O)Nc2ccc(Cl)cc21 (stereo partly drawn) [(Z/E)-(S)-2-((5-chloro-2-oxoindolin-3-ylidene)methylamino)-N-isopentyl-3-phenylpropanamide], CC(C)CCNC(=O)[C@H](CC(C)C)N=CC1C(=O)Nc2ccc(Cl)cc21 (stereo partly drawn) [(Z/E)-(S)-2-((5-chloro-2-oxoindolin-3-ylidene)methylamino)-N-isopentyl-4-methylpentanamide], CC(C)CCNC(=O)[C@H](CCc1ccccc1)N=CC1C(=O)Nc2c(Cl)cccc21 (stereo partly drawn) [(Z/E)-(S)-2-((7-chloro-2-oxoindolin-3-ylidene)methylamino)-N-isopentyl-4-phenylbutanamide], CC(C)CCNC(=O)[C@H](CCc1ccccc1)N=CC1C(=O)Nc2ccccc21 (stereo partly drawn) [(Z/E)-(S)-N-isopentyl-2-((2-oxoindolin-3-ylidene)methylamino)-4-phenylbutanamide], CC(C)CCNC(=O)[C@H](CC(C)C)N=CC1C(=O)N(C)c2ccccc21 (stereo partly drawn) [(Z/E)-(S)-N-isopentyl-4-methyl-2-((1-methyl-2-oxoindolin-3-ylidene)methylamino)pentanamide], CC(C)CCNC(=O)[C@H](CC(C)C)N=CC1C(=O)Nc2ccccc21 (stereo partly drawn) [(Z/E)-(S)-N-isopentyl-4-methyl-2-((2-oxoindolin-3-ylidene)methylamino)pentanamide], CC(C)CCNC(=O)CN=CC1C(=O)Nc2ccccc21 (stereo not drawn) [(Z/E)-N-isopentyl-2-((2-oxoindolin-3-ylidene)methylamino)acetamide]
